Screening data as filed in PubChem BioAssay.
Only some compounds are listed: those with a hit (about 5.9% of all), similar ones and a draw of the others.
Pf Dd2 growth – P. falciparum Dd2 growth inhibition. SYBR Green, 72 h; stronger effect = lower value. activity change, % at 10 µM. 94,000 tested, 2.3% active; in the data active = activity change below about -80%; inconclusive = no clear call, values can overlap the other calls
KDM4C inh – KDM4C (human) demethylase inhibition. Q9H3R0. GST-KDM4C 2-372, H3K9me3 peptide, LANCE TR-FRET. inhibition, % at 12.5 µM. 96,000 tested, 0.15% active;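 active = mean replicate inhibition above about 25%, with at least 55% of replicates also reaching it, limit read from the data, passing the limit was not always enough; inconclusive = only one of those two conditions met; inactive = neither condition met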
Target sequence (Q9H3R0 2-372 limits assumed): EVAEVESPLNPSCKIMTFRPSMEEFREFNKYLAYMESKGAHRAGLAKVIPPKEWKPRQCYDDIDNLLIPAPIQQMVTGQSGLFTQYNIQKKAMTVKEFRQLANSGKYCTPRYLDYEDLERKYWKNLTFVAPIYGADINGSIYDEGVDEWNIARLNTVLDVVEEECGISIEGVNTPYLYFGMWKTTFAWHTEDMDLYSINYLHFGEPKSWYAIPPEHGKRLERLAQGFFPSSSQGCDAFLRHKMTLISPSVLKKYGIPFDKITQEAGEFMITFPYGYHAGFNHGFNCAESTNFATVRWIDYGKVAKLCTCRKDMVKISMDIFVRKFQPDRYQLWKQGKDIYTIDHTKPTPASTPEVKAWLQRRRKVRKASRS
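Test system – GST-tagged GASC-1 (JMJD2C) catalytic fragment, aa 2-372 · Medium – HEPES buffer, pH 7.5, plus ascorbate · Reagent – H3K9me3 peptide with Fe(II)/2OG · Compound – one test concentration per compound · Timing – 30 min reaction, 60 min detection, RT · Technique – TR-FRET with Eu antibody and ULight streptavidin, EDTA stop · Read-out basis – inhibition from TR-FRET ratio decrease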
T cruzi growth-1 – T. cruzi proliferation inhibition; T. cruzi beta-gal in NIH3T3, GalScreen luminescence, 90 h; inhibition, % at 8.34 µM; 77,000 tested, 5.9% active;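 active = mean inhibition above about 93%, with at least 55% of replicates each passing it, limit read from the data, passing the limit was not always enough; inconclusive = only one of those two conditions holds; inactive = neither condition holds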
IDH1 R132H inh – IDH1 R132H (human) inhibition; 70,000 tested, 0.18% active; inhibition, % at 10 µM; AID 624101; O75874; IDH1 R132H reductase, diaphorase/resazurin fluorescence, 60 min; in the data active = inhibition above about 34%; inconclusive = no clear call, values can overlap the other calls; inactive = below about 11%;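 note: 0% = DMSO and 100% = no enzyme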
T cruzi growth-2 – inhibitors of T. cruzi proliferation; inhibition, % at 8.35 µM; 5,600 tested, 72% active; T. cruzi beta-gal in NIH3T3, GalScreen luminescence, 90 h; AID 651739; shares compounds with T cruzi growth-1;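 active = mean replicate inhibition above about 95% and at least 55% of replicates individually reaching it, limit read from the data; inconclusive = only one of the two criteria is met; inactive = neither criterion is met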
T cruzi growth-3 – inhibitors of T. cruzi proliferation; shares compounds with T cruzi growth-1; inhibition, % at 2.09 µM; 5,600 tested, 21% active; T. cruzi beta-gal in NIH3T3, GalScreen luminescence, 90 h; AID 651740;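 active = mean inhibition above about 95%, with at least 55% of replicates also reaching it, limit read from the data; inconclusive = meets just one of the two conditions; inactive = meets neither condition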;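 note: plate controls were neutral control median for no effect and positive control median for full effect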
3T3 cytotox – cytotoxicity in mouse NIH/3T3 fibroblasts; shares compounds with T cruzi growth-1; NIH/3T3 viability, CellTiter-Glo ATP luminescence, 90 h; cytotoxicity (signal decrease), % at 8.35 µM; 5,600 tested, 14% active;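 active = mean signal decrease across replicates above about 35% based on untreated-well scatter, with enough replicates individually passing, limit read from the data; inconclusive = no rule stated though some were filed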;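 note: 0% = median of neutral control wells and 100% = median of positive control wells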
3T3 cytotox 2 – kills mouse NIH/3T3 fibroblasts | 5,600 tested, 56% active | inhibition, % at 24.9 µM | NIH/3T3 viability, CellTiter-Glo ATP luminescence, 90 h | shares compounds with T cruzi growth-1 | AID 651744;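 active = mean loss of cell viability signal at or above a set limit, and enough replicates individually reaching it; inconclusive = meets only the mean limit or only the replicate share; inactive = meets neither condition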;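 note: 0% = median of neutral control wells and 100% = median of positive control wells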
The depositor's hits bear a star; ? = inconclusive; · = no result given.

SMILES	Pf Dd2 growth	KDM4C inh	T cruzi growth-1	IDH1 R132H inh	T cruzi growth-2	T cruzi growth-3	3T3 cytotox	3T3 cytotox 2
COc1ccc(C#Cc2cccc(-c3nc(C(=O)NCCCN4CCOCC4)cc4c3[C@@H](CCO)N(S(=O)C(C)(C)C)C4)c2)cc1OC (stereo partly drawn)	·	-2	62	·	·	·	·	·
COc1ccccc1-c1ccc2c(c1)O[C@@H](CN(C)S(=O)(=O)c1ccc(F)cc1)[C@H](C)CN([C@@H](C)CO)S2(=O)=O	-82*	-1	108*	0	109*	79	27	?
C[C@H](CO)N1C[C@H](C)[C@H](CN(C)S(=O)(=O)c2ccccc2F)OCc2ccccc2-c2c(n(C)c3ccccc23)C1=O	-87*	-1	99*	3	104*	83	44*	97*
COc1cccc(-c2ccc3c(c2)[C@H]2[C@H](CCN2C(=O)C2CCOCC2)[C@@H](CO)N3)c1	0	-1	116*	·	105*	73	-5	-1
COc1ccc2c3c([nH]c2c1)[C@@H](CO)N(C(=O)NC(C)C)CC31CCN(C(=O)C2CCCC2)CC1	-66	-1	·	·	·	·	·	·
CCC(=O)NC[C@H]1[C@@H](c2ccc(C3=CCCC3)cc2)[C@@H](CO)N1C(C)=O	1	2	77	·	·	·	·	·
C[C@H](CO)N1C[C@H](C)[C@H](CN(C)C(=O)CN(C)C)Oc2ncc(C#CC(C)(C)O)cc2C1=O	58	4	-2	0	·	·	·	·
O=C(C[C@H]1CC[C@H]2[C@@H](COC[C@H](O)CN2C(=O)Nc2ccc(Cl)c(Cl)c2)O1)NCc1ccc(Cl)cc1	-11	2	?	·	93	24	16	102*
C[C@H](CO)N1C[C@H](C)[C@H](CN(C)C(=O)Nc2cc(F)ccc2F)Oc2cc(C#CC3CC3)ccc2S1(=O)=O	-64	-3	117*	·	112*	45	4	25
Cc1noc(C)c1S(=O)(=O)N(C)C[C@H]1Oc2ccc(NC(=O)Nc3ccccc3)cc2CC(=O)N([C@@H](C)CO)C[C@@H]1C	-19	-3	19	2	·	·	·	·
C[C@@H]1CN([C@H](C)CO)C(=O)c2cccc(NC(=O)NC3CCCCC3)c2O[C@@H]1CN(C)Cc1ccc(-c2ccccc2)cc1	-34	-1	115*	·	101*	67	6	?
CC(C)C#Cc1ccc2c(c1)O[C@H](CN(C)Cc1ccccn1)[C@H](C)CN([C@@H](C)CO)S2(=O)=O	-74	·	74	-2	·	·	·	·
C[C@@H]1CN([C@@H](C)CO)C(=O)c2cc(NC(=O)c3ccccc3)ccc2O[C@@H](C)CCCCO[C@@H]1CN(C)Cc1ccccc1	-66	-1	90	·	·	·	·	·
Cc1cccc(-c2ccc([C@@H]3[C@@H](CO)N4CCCCN(C(=O)c5cccnc5)C[C@@H]34)cc2)c1	-7	-1	100*	·	32	-7	2	19
CC(C)C#Cc1ccc2c(c1)O[C@@H](CN(C)Cc1cccnc1)[C@H](C)CN([C@@H](C)CO)S2(=O)=O	-51	17	107*	·	99*	92	56*	67*
CCC(=O)N1CCCCN2[C@H](CO)[C@@H](c3ccc(C#Cc4ccccc4)cc3)[C@@H]2C1	15	-1	86	·	·	·	·	·
O=C(c1cccc(F)c1)N1CCCCN2[C@H](CO)[C@H](c3ccc(-c4ccncc4)cc3)[C@@H]2C1	-41	0	110*	·	113*	82	-12	0
CC(C)NC(=O)N(C)C[C@@H]1Oc2cc(-c3ccncc3)ccc2S(=O)(=O)N([C@H](C)CO)C[C@@H]1C	-11	13	?	3	57	20	3	10
C[C@H](CO)N1C[C@H](C)[C@@H](CN(C)Cc2ccc(C(F)(F)F)cc2)OCCCC[C@H](C)Oc2ccc(NC(=O)Nc3ccc4c(c3)OCO4)cc2C1=O	21	-2	80	0	·	·	·	·
CN(C)CC#Cc1ccc([C@H]2[C@@H](CO)N3CCCCN(C(=O)C4CC4)C[C@H]23)cc1	23	·	102*	·	6	-24	21	36*
N#C[C@H]1[C@H](c2ccc(C#CC3CCCC3)cc2)[C@H](CO)N1S(=O)(=O)c1ccccc1	-9	-1	90	·	·	·	·	·
C[C@H](CO)N1C[C@H](C)[C@H](CN(C)C(=O)Nc2ccccc2)OCCCC[C@H](C)Oc2ccc(NC(=O)Nc3ccccc3)cc2C1=O	-12	-2	67	1	·	·	·	·
CCC(=O)N1C[C@H]2[C@@H](c3ccccc31)[C@@H](CO)N2Cc1ccccc1OC	-71	2	?	·	105*	11	22	13
C[C@@H]1CN([C@@H](C)CO)S(=O)(=O)c2ccc(C#Cc3ccncc3)cc2O[C@@H]1CN(C)C(=O)Nc1ccc2c(c1)OCO2	-12	1	1	7	·	·	·	·
COc1cccc(NC(=O)N(C)C[C@@H]2Oc3ncc(C#Cc4ccc(F)cc4)cc3C(=O)N([C@H](C)CO)C[C@@H]2C)c1	-28	-3	104*	·	98*	34	26	81*
COCC#Cc1cnc2c(c1)C(=O)N([C@H](C)CO)C[C@H](C)[C@@H](CN(C)C(=O)c1ccc(F)cc1)O2	5	0	-8	0	·	·	·	·
C[C@@H]1CN([C@H](C)CO)S(=O)(=O)c2ccc(-c3ccc(C#N)cc3)cc2O[C@@H]1CN(C)C(=O)Nc1cc(F)ccc1F	-45	1	115*	0	92	-7	-3	77*
O=C(c1ccccn1)N1CC[C@@H]2[C@H](CO)Nc3ccc(C#Cc4ccccc4)cc3[C@@H]21	2	-2	84	·	·	·	·	·
Cc1ccccc1S(=O)(=O)N1[C@H](C#N)[C@H](c2ccc(C#CC3CCCCC3)cc2)[C@@H]1CO	-44	-2	84	·	·	·	·	·
